Assay results from ChEMBL document CHEMBL4007396, “New diphenylmethane derivatives as peroxisome proliferator-activated receptor alpha/gamma dual agonists endowed with anti-proliferative effects and mitochondrial activity” (Eur J Med Chem, 2017).
Activity calls are given as the source filed them. The calls are words filed in the database; no cut-off is given here.

Tests used:
[1] = molecular target: T1, Peroxisome proliferator-activated receptor alpha (Homo sapiens, UniProt Q07869); experiment: Binding affinity to PPARalpha (unknown origin) assessed as kinetic dissociation constant by SPR assay
T1 sequence (Q07869 whole entry): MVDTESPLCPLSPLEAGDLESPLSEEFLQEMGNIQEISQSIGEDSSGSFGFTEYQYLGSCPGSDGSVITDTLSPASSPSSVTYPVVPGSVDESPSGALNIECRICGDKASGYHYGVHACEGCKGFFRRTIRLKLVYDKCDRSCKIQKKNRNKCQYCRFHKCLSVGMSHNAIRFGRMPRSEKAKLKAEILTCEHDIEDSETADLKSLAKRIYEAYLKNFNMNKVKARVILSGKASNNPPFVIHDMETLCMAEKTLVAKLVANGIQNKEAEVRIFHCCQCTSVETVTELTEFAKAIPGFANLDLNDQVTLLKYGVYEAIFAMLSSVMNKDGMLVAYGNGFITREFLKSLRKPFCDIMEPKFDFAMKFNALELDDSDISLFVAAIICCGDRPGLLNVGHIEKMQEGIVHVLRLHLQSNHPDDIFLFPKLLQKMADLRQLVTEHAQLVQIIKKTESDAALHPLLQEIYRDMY

[2] = molecular target: T2, Peroxisome proliferator-activated receptor gamma (Homo sapiens, UniProt P37231); experiment: Transactivation of GAL4-fused human PPARgamma LBD expressed in human HepG2 cells after 20 hrs by luciferase reporter gene assay; type: cell-based
T2 sequence (P37231 whole entry): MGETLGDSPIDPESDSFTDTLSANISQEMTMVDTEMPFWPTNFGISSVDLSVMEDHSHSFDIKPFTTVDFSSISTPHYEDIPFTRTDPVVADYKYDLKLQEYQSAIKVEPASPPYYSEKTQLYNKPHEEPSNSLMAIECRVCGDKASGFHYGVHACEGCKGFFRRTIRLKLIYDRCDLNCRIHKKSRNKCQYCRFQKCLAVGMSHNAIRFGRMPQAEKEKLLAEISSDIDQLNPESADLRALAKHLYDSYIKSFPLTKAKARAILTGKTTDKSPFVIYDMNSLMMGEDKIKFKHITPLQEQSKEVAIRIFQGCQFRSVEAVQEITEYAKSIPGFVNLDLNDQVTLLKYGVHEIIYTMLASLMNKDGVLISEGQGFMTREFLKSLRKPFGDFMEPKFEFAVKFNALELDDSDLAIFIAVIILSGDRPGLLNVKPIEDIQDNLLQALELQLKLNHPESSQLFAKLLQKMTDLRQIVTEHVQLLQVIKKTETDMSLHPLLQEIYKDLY

[3] = molecular target: T3, Bile acid receptor (Homo sapiens) (UniProt Q96RI1); experiment: Agonist activity at GAL4-fused human FXR LBD expressed in human HepG2 cells up to 2 uM after 20 hrs by luciferase reporter gene assay; type: cell-based
T3 sequence (whole entry): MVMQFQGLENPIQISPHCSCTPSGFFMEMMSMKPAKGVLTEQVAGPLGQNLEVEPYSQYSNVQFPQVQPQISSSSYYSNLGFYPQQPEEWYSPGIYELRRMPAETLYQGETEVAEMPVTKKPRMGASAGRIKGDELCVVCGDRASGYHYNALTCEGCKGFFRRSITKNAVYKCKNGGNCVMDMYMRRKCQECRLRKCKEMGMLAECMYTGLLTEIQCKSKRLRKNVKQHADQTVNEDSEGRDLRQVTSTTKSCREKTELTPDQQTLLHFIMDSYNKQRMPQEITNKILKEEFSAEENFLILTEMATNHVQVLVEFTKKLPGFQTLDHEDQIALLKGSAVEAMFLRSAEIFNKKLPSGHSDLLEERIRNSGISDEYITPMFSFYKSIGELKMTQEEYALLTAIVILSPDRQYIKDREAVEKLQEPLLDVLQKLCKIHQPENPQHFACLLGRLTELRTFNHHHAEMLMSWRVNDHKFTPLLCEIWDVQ
How it was run: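 HepG2 in MEM/10% FBS, calcium-phosphate co-transfection 24 h after seeding with GAL4-FXR-LBD (30 ng), pGAL5TKpGL3 luciferase reporter (100 ng) and pCMVβgal (250 ng); 4 h later, 20 h ligand exposure in triplicate. Luciferase normalized to β-galactosidase (ONPG); efficacy as % of maximal fold induction of chenodeoxycholic acid reference; tested up to 2 μM.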

[4] = molecular target: T4, Peroxisome proliferator-activated receptor alpha (Homo sapiens) (UniProt Q07869); experiment: Agonist activity at PPARalpha in human HepG2 cells assessed as increase in CAC protein expression level at 1 uM after 48 hrs by Western blot method; type: cell-based
T4 sequence (whole entry): T1 sequence (Q07869 whole entry)
How it was run: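 HepG2 serum-depleted 24 h, then treated 48 h with 1 μM compound (Wy-14,643 at 50 μM as reference). Nitrocellulose immunoblots probed for CAC, CPT1 or PPARα with β-actin loading control, chemiluminescent detection; band densitometry expressed as fold change versus untreated cells; three independent experiments.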

[5] = molecular target: T4, Peroxisome proliferator-activated receptor alpha (Homo sapiens); experiment: Agonist activity at PPARalpha assessed as induction of positive regulatory loop based receptor transcriptional activation by measuring upregulation of PPARalpha mRNA level in human HepG2 cells at 1 uM after 24 hrs by RT-PCR method; type: cell-based
How it was run: (§1)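 Serum-free HepG2 exposed 24 h to 1 μM test agent (Wy-14,643 reference at 50 μM). RNA extracted from 1x10⁶ cells; TaqMan real-time RT-PCR for CAC, CPT1 or PPARα, normalized to β-actin. Mean ± SD of three independent duplicate experiments; one-way ANOVA with Bonferroni test.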

[6] = test system: HEK-293T; experiment: Effect on p21waf1/cip1 protein expression in HEK293T cells at 10 uM after 48 hrs by Western blot method; type: cell-based; details: human
How it was run: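 HT-29 or HEK293T cells in DMEM/10% FBS treated 48 h with 10 μM compound (DMSO vehicle, final below 0.1%). RIPA lysates (with protease inhibitors), 80 μg protein per lane immunoblotted for p21waf1/cip1 with β-actin loading control; densitometric p21/β-actin ratio, mean ± SD of at least three independent experiments.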

[7] = molecular target: T4, Peroxisome proliferator-activated receptor alpha (Homo sapiens); experiment: Agonist activity at PPARalpha in human HepG2 cells assessed as increase in mitochondrial mass at 1 uM by CellLight Mitochondria-GFP staining based fluorescent microscopic method relative to control; type: cell-based
How it was run: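 Serum-free HepG2 at 60% confluence transduced with Mitochondria-GFP BacMam 2.0 (50 particles/cell) and given 1 μM compound or 50 μM Wy-14,643 for 24 h. Imaged at 20x with GFP filters (ex 485/em 535 nm); separately, SDS/Tris pH 7.5 lysates read at ex 475, em 500-550 nm. Mean ± SD of three experiments, ANOVA/Bonferroni.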

[8] = molecular target: T4, Peroxisome proliferator-activated receptor alpha (Homo sapiens); experiment: Agonist activity at PPARalpha in human HepG2 cells assessed as increase in CPT1 mRNA level at 1 uM after 24 hrs by RT-PCR method; type: cell-based; how it was run: as §1

| SMILES | Kd [1] [s⁻¹] | EC50 [2] [nM] | Activity [3] | Activity [4] | Activity [5] | Activity [6] | Activity [7] [%] | Activity [8] |
| --- | --- | --- | --- | --- | --- | --- | --- | --- |
| C[C@@H](Oc1ccc(Cc2ccc(OCc3coc(-c4ccccc4)n3)cc2)cc1)C(=O)O | 0.025 | 280 | inactive | Active | Active | Non-Toxic | 30 | Active |
| C[C@H](Oc1ccc(Cc2ccc(OCc3coc(-c4ccccc4)n3)cc2)cc1)C(=O)O | 0.016 | 300 | inactive | Active | Active | Non-Toxic | 30 | Active |
